Consider 14 compounds from ChEMBL document CHEMBL5257147 (ACS Med Chem Lett, 2023).

In series [1] the target is Epidermal growth factor receptor (Homo sapiens, UniProt P00533). Nature of the series: Inhibition of wild type EGFR (unknown origin) using TK-substrate preincubated with enzyme for 30 mins followed by substrate and ATP addition for 25 mins by HTRF assay. A general note: In TR-FRET formats the signal depends on donor and acceptor labels being close together.
The target of series [2] is Platelet-derived growth factor receptor alpha (Homo sapiens) (UniProt P16234). Nature of the series: Inhibition of GST-tagged human recombinant PDGFR-alpha (550 to 1089 residues) expressed in baculovirus expression system at 200 nM by Z'-lyte assay.
The target in series [3] is Epidermal growth factor receptor (Homo sapiens, UniProt P00533, C797S/L858R). Nature of the series: Inhibition of EGFR L858R/C797S mutant (unknown origin) using TK-substrate preincubated with enzyme for 30 mins followed by substrate and ATP addition for 20 mins by HTRF assay.
Series [4] deals with BaF3. Put plainly: Cytotoxicity against mouse BaF3 cells expressing EGFR L858R/C797S mutant assessed as reduction in cell viability incubated for 96 hrs by CellTiter-Glo assay. The conditions noted are these: BaF3, 96 h. The series is classed as functional, cell-based. In general terms: In ATP-based viability assays light output follows the ATP content of the culture.
Series [5] addresses Platelet-derived growth factor receptor beta (Homo sapiens) (UniProt P09619). Nature of the series: Inhibition of His-tagged human recombinant PDGFR-beta (558 to 1106 residues) expressed in baculovirus expression system at 200 nM by Z'-lyte assay.
For another series, the system named is A-431. Put plainly: Cytotoxicity against human A-431 cells expressing wild type EGFR assessed as reduction in cell viability incubated for 96 hrs by CellTiter-Glo assay. The series is classed as functional, cell-based. The conditions noted are these: A-431, 96 h.
Series [6] deals with Vascular endothelial growth factor receptor 2 (Homo sapiens) (UniProt P35968). Nature of the series: Inhibition of His-tagged human recombinant VEGFR2 (789 to 1356 residues) expressed in insect cells at 200 nM by Z'-lyte assay. Conditions: Insect cell.
For series [7], the target named is Tyrosine-protein kinase Fyn (Homo sapiens) (UniProt P06241). Nature of the series: Inhibition of His-tagged human recombinant FYN expressed in insect cells at 200 nM by Z'-lyte assay. The conditions noted are these: Insect cell.
In the next series the test system is Insect cell. Put plainly: Inhibition of GST-tagged human recombinant VEGFR3 (800 to 1297 residues) Q890H/V1128L/H1146R mutant expressed in insect cells at 200 nM by Z'-lyte assay.
Series [8] has as its system BaF3. Nature of the series: Cytotoxicity against mouse BaF3 cells expressing EGFR L858R/T790M/C797S mutant assessed as reduction in cell viability incubated for 96 hrs by CellTiter-Glo assay. Type of series: functional, cell-based. The conditions noted are these: BaF3, 96 h.
For series [9], the target named is Tyrosine-protein kinase BTK (Homo sapiens) (UniProt Q06187). Put plainly: Inhibition of His-tagged human recombinant BTK expressed in insect cells at 200 nM by Z'-lyte assay. The conditions noted are these: Insect cell.
Series [10] deals with Fibroblast growth factor receptor 2 (Homo sapiens) (UniProt P21802). Put plainly: Inhibition of His-tagged human recombinant FGFR2 (403 to 822 residues) expressed in baculovirus expression system at 200 nM by Z'-lyte assay.
For series [11], the target named is Epidermal growth factor receptor (Homo sapiens, UniProt P00533, C797S/L858R/T790M). Nature of the series: Inhibition of EGFR L858R/T790M/C797S mutant (unknown origin) using TK-substrate preincubated with enzyme for 30 mins followed by substrate and ATP addition for 10 mins by HTRF assay.
The target of series [12] is Tyrosine-protein kinase Fes/Fps (Homo sapiens) (UniProt P07332). Nature of the series: Inhibition of His-tagged human recombinant FES expressed in baculovirus expression system at 200 nM by Z'-lyte assay.
Series [13] addresses Tyrosine-protein kinase TXK (Homo sapiens) (UniProt P42681). Nature of the series: Inhibition of GST-tagged human recombinant TXK (260 to 527 residues) expressed in baculovirus expression system at 200 nM by Z'-lyte assay.
The nature of series [14]: Intrinsic clearance in mouse liver microsomes at 1 uM in presence of NADP measured per mg protein by LC-MS/MS analysis. Conditions: read-out: CLH. The series is classed as ADME, Microsome.
For series [15], the system named is Epidermal growth factor receptor (Homo sapiens), P00533 [L858R,T790M]. Put plainly: Inhibition of EGFR L858R/T790M mutant (unknown origin) using TK-substrate preincubated with enzyme for 30 mins followed by substrate and ATP addition for 20 mins by HTRF assay. Conditions: time 50.0 min.
The subject of series [16] is BaF3. Nature of the series: Cytotoxicity against mouse BaF3 cells expressing EGFR L858R mutant assessed as reduction in cell viability incubated for 96 hrs by CellTiter-Glo assay. Conditions: BaF3, 96 h. The series is classed as functional, cell-based. An outline of the steps: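 Cell viability measured by CellTiter-Glo (CTG) luminescence. A431 cells are EGFR wild-type dependent. Ba/F3 cells are made dependent on EGFR-L858R or EGFR-L858R/C797S. Readout is an EC50 for loss of viability.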

Series [17] addresses Epidermal growth factor receptor (Homo sapiens, UniProt P00533, L858R). Nature of the series: Inhibition of EGFR L858R mutant (unknown origin) using TK-substrate preincubated with enzyme for 30 mins followed by substrate and ATP addition for 15 mins by HTRF assay.
The target of series [18] is Tyrosine-protein kinase Blk (Homo sapiens) (UniProt P51451). Put plainly: Inhibition of His-tagged human recombinant BLK expressed in insect cells at 200 nM by Z'-lyte assay. Conditions: Insect cell.
Series [19] concerns the target Tyrosine-protein kinase ABL1 (Homo sapiens) (UniProt P00519). Put plainly: Inhibition of His-tagged human recombinant ABL1 expressed in insect cells at 200 nM by Z'-lyte assay. Conditions: Insect cell.
The target of series [20] is ALK tyrosine kinase receptor (Homo sapiens) (UniProt Q9UM73). Put plainly: Inhibition of human ALK at 200 nM by Z'-lyte assay.
For series [21], the target named is Inactive tyrosine-protein kinase PEAK1 (Homo sapiens) (UniProt Q9H792). Nature of the series: Inhibition of human PEAK1 at 200 nM by Z'-lyte assay.
The target in series [22] is Tyrosine-protein kinase Lyn (Homo sapiens) (UniProt P07948). Nature of the series: Inhibition of human LYN at 200 nM by Z'-lyte assay.
The target in series [23] is Tyrosine-protein kinase Lck (Homo sapiens) (UniProt P06239). Nature of the series: Inhibition of human LCK at 200 nM by Z'-lyte assay.
In series [24] the target is Tyrosine-protein kinase HCK (Homo sapiens) (UniProt P08631). Put plainly: Inhibition of GST-tagged human recombinant HCK expressed in insect cells at 200 nM by Z'-lyte assay. The conditions noted are these: Insect cell.

Structures are written as SMILES. Activity calls are given as the source filed them. No cut-off for these calls is given here.

Chain of Epidermal growth factor receptor (Homo sapiens, UniProt P00533, C797S/L858R/T790M) (P00533 25-1210 T790M/C797S/L858R limits assumed): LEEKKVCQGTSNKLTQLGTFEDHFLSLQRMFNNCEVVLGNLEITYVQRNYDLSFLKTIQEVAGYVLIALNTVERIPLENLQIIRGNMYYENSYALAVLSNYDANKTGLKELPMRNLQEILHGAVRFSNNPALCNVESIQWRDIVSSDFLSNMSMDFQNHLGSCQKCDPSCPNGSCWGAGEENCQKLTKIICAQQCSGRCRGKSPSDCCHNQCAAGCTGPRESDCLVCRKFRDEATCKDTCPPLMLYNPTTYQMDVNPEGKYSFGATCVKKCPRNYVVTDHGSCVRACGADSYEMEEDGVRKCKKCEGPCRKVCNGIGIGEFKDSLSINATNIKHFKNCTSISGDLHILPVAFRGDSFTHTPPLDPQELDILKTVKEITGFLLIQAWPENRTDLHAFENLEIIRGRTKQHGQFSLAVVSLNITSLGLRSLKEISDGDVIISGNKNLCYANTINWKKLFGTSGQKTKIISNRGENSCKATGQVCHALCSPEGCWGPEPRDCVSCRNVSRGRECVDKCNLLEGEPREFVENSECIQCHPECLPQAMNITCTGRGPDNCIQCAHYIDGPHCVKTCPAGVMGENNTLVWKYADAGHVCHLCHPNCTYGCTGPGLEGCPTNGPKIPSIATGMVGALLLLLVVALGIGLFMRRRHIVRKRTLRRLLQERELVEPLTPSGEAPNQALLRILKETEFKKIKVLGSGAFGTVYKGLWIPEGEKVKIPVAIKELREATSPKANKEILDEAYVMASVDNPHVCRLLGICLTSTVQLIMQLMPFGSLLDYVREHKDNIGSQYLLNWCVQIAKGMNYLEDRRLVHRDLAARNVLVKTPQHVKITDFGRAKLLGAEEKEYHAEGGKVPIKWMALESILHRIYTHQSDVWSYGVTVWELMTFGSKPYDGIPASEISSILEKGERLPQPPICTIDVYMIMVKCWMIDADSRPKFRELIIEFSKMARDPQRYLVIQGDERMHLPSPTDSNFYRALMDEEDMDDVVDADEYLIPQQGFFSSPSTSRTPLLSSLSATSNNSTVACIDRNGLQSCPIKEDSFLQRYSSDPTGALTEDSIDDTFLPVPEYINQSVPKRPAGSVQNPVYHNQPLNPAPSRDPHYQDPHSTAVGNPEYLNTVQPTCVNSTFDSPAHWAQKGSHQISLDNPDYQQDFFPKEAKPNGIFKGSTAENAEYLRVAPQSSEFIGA
Chain of Epidermal growth factor receptor (Homo sapiens, UniProt P00533) (P00533 whole entry, the tested form may be a part): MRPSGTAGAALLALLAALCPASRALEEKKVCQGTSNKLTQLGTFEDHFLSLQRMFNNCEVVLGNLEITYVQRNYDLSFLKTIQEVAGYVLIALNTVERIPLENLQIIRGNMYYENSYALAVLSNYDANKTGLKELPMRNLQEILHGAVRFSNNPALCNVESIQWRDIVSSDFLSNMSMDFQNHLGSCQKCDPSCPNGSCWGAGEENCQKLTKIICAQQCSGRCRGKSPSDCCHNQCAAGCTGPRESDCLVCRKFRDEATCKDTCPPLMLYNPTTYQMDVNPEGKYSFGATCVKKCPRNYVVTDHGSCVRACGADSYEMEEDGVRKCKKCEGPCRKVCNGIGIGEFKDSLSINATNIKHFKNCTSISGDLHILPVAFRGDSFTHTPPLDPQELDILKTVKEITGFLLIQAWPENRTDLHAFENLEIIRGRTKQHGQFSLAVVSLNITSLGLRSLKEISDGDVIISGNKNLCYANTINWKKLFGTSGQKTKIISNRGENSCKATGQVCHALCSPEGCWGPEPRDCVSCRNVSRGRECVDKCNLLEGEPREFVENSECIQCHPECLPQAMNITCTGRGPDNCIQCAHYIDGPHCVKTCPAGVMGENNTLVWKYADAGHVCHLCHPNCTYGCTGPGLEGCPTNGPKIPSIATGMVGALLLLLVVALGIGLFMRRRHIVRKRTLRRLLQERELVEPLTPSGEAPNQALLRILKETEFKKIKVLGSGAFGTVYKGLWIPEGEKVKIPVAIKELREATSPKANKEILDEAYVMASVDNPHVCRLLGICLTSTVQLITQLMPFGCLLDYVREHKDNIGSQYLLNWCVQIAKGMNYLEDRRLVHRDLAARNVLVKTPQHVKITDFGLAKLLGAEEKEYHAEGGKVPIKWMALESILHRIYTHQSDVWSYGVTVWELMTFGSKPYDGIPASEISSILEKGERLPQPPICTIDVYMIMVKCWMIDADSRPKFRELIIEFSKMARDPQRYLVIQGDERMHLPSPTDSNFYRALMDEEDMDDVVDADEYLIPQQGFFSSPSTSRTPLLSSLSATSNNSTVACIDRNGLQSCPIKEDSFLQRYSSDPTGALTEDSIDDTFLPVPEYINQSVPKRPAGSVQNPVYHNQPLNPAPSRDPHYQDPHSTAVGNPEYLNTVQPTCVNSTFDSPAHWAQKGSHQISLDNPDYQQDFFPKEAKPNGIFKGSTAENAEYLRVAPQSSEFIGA
Chain of Epidermal growth factor receptor (Homo sapiens, UniProt P00533, C797S/L858R) (P00533 25-1210 C797S/L858R limits assumed): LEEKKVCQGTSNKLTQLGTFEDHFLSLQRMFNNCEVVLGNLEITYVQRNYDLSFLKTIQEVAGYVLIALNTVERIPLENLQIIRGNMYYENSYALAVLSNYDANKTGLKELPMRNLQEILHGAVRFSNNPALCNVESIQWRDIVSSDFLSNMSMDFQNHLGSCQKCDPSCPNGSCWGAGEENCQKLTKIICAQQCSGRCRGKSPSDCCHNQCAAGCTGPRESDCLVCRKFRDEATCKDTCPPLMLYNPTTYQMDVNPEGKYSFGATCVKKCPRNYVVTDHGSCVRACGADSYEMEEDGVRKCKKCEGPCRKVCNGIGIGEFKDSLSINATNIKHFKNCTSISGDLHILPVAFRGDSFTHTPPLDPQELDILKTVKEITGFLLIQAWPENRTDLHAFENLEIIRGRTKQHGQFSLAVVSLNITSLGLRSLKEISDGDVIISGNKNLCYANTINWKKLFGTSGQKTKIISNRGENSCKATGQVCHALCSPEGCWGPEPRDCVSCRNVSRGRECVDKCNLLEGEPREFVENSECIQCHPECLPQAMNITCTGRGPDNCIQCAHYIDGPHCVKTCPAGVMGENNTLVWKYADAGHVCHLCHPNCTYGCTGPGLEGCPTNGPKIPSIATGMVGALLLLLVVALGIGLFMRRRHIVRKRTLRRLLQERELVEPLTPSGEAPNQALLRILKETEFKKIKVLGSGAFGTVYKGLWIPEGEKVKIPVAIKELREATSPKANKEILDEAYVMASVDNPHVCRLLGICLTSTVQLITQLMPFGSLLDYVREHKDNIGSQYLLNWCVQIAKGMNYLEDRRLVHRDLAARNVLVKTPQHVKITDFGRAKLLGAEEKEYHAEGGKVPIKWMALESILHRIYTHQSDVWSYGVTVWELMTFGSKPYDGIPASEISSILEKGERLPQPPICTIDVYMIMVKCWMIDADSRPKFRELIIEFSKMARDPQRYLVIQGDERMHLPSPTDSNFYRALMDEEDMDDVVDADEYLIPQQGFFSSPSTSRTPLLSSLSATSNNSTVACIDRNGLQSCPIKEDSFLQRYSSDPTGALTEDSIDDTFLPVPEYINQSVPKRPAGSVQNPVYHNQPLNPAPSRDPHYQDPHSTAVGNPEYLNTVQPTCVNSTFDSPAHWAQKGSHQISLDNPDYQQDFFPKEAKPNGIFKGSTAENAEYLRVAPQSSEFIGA
Chain of Epidermal growth factor receptor (Homo sapiens, UniProt P00533, L858R) (P00533 25-1210 L858R limits assumed): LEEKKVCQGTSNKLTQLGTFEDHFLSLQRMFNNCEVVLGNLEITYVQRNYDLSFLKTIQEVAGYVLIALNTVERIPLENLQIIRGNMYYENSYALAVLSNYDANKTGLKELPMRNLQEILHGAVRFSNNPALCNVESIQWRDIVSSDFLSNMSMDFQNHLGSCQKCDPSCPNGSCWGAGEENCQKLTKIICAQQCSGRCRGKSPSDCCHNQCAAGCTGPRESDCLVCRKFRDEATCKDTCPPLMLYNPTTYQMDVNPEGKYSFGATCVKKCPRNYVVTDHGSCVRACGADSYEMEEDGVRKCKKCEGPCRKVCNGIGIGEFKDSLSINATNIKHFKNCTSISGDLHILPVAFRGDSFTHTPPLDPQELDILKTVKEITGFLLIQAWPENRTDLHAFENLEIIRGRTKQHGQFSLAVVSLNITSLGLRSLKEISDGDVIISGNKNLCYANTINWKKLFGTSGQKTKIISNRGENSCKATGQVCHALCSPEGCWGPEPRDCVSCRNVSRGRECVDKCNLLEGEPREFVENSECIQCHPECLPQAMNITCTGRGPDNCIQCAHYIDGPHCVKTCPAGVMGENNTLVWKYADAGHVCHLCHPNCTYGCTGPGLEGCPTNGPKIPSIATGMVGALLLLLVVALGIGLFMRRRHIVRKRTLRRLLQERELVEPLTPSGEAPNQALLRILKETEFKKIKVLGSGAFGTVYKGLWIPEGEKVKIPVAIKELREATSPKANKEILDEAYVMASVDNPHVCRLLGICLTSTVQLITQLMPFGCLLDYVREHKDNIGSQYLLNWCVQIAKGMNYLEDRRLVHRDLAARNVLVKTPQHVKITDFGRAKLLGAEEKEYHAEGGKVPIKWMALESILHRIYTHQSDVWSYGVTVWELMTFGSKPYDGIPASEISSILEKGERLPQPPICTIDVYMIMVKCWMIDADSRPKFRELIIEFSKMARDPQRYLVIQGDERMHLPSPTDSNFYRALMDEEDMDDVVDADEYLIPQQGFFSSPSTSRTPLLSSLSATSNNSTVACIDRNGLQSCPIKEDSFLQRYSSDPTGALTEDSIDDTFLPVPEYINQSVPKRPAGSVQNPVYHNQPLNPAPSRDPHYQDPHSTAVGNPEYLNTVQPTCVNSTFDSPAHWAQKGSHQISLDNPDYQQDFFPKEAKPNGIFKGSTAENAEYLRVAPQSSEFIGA

What is called IC50 is the point on the concentration scale where inhibition reaches its midpoint. High values mean weaker potency, low ones greater potency. Usually inhibition stands for the percentage by which the read-out fell short of the control. As a reminder, the EC50 is the midpoint of the concentration-response curve. As to `COc1cc(N2CCC(N(C)C)CC2)ccc1Nc1ncc(C(=O)Oc2ccccc2)c(-c2c[nH]c3ccccc23)n1`, the IC50 in series [1] worked out at 0.008 nM; in series [3], 0.02 nM; in series [11] it was 0.64 nM. Moreover, the inhibition (in series [2]; in series [5]; in [6]; in series [7]; with Insect cell; in [10]) was above 40% each time. The inhibition in series [12] and in series [13] was above 40% each time. Also, the EC50 is 7.1 nM in the series with BaF3 [4], 1840 nM in the series with A-431 and 470 nM with BaF3 [8]. Moreover, the inhibition entry in series [9] and in series [15] was “Active” each time. The microsomal CLint at 1 µM in [14] was 55 µL/min/mg.
For the compound `COc1cc(N2CCC(N)CC2)ccc1Nc1ncc(C(=O)OC(C)C)c(-c2cn(C)c3ccccc23)n1`, the IC50 in [1] stood at 0.35 nM; in [3] it was 0.56 nM; in [11], 12 nM. Besides, the EC50 in the series on BaF3 [4] was found to be 354 nM; in the series on A-431, 4020 nM.
For `COc1cc(N2CCC(N(C)C)CC2)ccc1Nc1ncc(C(=O)OC(C)C)c(-c2cn(C(C)=O)c3ccccc23)n1` the same measures were 0.86 nM, 3 nM, 78 nM, 220 nM and 3920 nM.
For `CCOC(=O)c1cnc(Nc2ccc(N3CCN(C)CC3)cc2OC)nc1-c1cn(C)c2ccccc12`, the IC50 in series [1] was determined as 5.2 nM; in series [3], 17 nM; in [17], 0.68 nM. The EC50 in the series with BaF3 [4] came out at 1880 nM; in the series with BaF3 [16] it was 1900 nM.
The like results for `COC(=O)c1cnc(Nc2ccc(N3CCN(C)CC3)cc2OC)nc1-c1cn(C)c2ccccc12` were, in that order, 23 nM, 73 nM, 3.4 nM, 3750 nM and 3340 nM.
For the compound `COc1cc(N2CCN(C)CC2)ccc1Nc1ncc(C(=O)Oc2ccc(F)cc2)c(-c2cn(C)c3ccccc23)n1`, the EC50 in the series on BaF3 [4] came to 227 nM; in the series with A-431, 1410 nM.
The like results for `COc1cc(N2CCC(N3CCN(C)CC3)CC2)ccc1Nc1ncc(Cl)c(Nc2ccccc2P(C)(C)=O)n1` [BRIGATINIB] were, in that order, 295 nM and 936 nM.
With `C=CC(=O)Nc1cc(Nc2ncc(C(=O)OC(C)C)c(-c3cn(C)c4ccccc34)n2)c(OC)cc1N(C)CCN(C)C` [MOBOCERTINIB], the IC50 is 0.025 nM in series [1], 25 nM in series [3], 0.01 nM in series [17] and 364 nM in series [11]. The EC50 in the series on BaF3 [4] stood at 2710 nM; with A-431, 1680 nM; in the series with BaF3 [16], 1.1 nM. The microsomal CLint at 1 µM in series [14] is 149 µL/min/mg.
As to `COc1cc(N2CCN(C)CC2)ccc1Nc1ncc(C(=O)OC(C)C)c(-c2cn(C)c3ccccc23)n1`, the EC50 with BaF3 [4] is 615 nM; in the series on A-431 it was 7960 nM; in the series on BaF3 [16], 605 nM.
On to `COc1cc(N2CCC(N(C)C)CC2)ccc1Nc1ncc(C(=O)OC(C)C)c(-c2cn(C)c3ccccc23)n1`, for which the IC50 came to 0.4 nM in [1], 0.42 nM in series [3] and 19 nM in series [11]. Moreover, the results for the EC50 in the series with BaF3 [4] and in the series on A-431 were 202 nM and 3670 nM, respectively.
For the compound `COc1cc(N2CCN(C)CC2)ccc1Nc1nccc(-c2cn(C)c3ccccc23)n1`, the IC50 is 34 nM in [1], 125 nM in series [3] and 5.4 nM in series [17]. For the same compound, the EC50 in the series with BaF3 [4] stood at 2060 nM; with BaF3 [16], 3630 nM.
With `COc1cc(N2CCC(N(C)C)CC2)ccc1Nc1ncc(C(=O)OC(C)C)c(-c2c[nH]c3ccccc23)n1`, the half-maximal inhibitory concentration (IC50) was found to be 0.16 nM in [1], 0.32 nM in series [3] and 15 nM in [11]. Further, the inhibition in series [18], in series [19], in [20], in [21], in [22] and in series [23] was above 40% throughout. The inhibition in series [24] was above 40%. Also, the EC50 in the series with BaF3 [4] is 111 nM; in the series with A-431, 3890 nM. In addition, the microsomal CLint at 1 µM in series [14] worked out at 49 µL/min/mg.
Turning to `COc1cc(N2CCN(C)CC2)ccc1Nc1ncc(C(=O)Oc2ccccc2)c(-c2cn(C)c3ccccc23)n1`, the IC50 in [1] was found to be 0.053 nM; in series [3], 0.064 nM; in series [11], 8.8 nM. Besides, the values for the EC50 in the series with BaF3 [4] and in the series with A-431 were 94 nM and 2610 nM, respectively.
In the case of `C=CC(=O)Nc1cc(Nc2nccc(-c3cn(C)c4ccccc34)n2)c(OC)cc1N(C)CCN(C)C` [OSIMERTINIB], the EC50 was found to be 2960 nM with BaF3 [4], […] with A-431 and 6 nM in the series on BaF3 [16]. Further, the microsomal CLint at 1 µM in series [14] was found to be 81 µL/min/mg.
